In the library only some 1.8% were active in any assay of this set; here they are far more common.
APJ antagonist: APJ receptor antagonism | P35414 | hit rate 0.32% among 330,000 | inhibition, % at 20 µM | CHO-K1 APJ beta-arrestin complementation, luminescence;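 active = inhibition above about 40% at 20 µM, limit read from the data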;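 note: cells challenged with 10 nM apelin-13 agonist together with compound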
CCR6 antag: CCR6 (human) receptor antagonism | P51684 | inhibition, % at 20 µM | AID 493098 | hit rate 0.49% among 340,000 | CHO-K1 CCR6 PathHunter beta-arrestin, luminescence, CCL20-stimulated;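 active = compounds whose inhibition of the agonist-driven luminescence signal at 20 µM reaches about 50%, limit read from the data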;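 note: cells stimulated with CCL20 at 14 nM final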
Beta2AR agonist: activates human beta-2 adrenergic receptor causing internalization. P07550. Am2.2-beta2AR cells, FAP receptor internalization, flow cytometry. response, % (no concentration beside the values). hit rate 0.43% among 340,000. AID 504454;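 active = response above a set limit, near 3 SD of response in nonfluorescent compounds, cut at about 42% in these data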
APJ ag: agonists of human APJ apelin receptor | hit rate 0.11% among 330,000 | AID 2520 | CHO-K1 APJ PathHunter beta-arrestin, luminescence; 0% DMSO wells, 100% apelin | P35414 | activation, % at 20 µM;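 active = activation more than six SD over the plate average, tested at 20 µM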
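Material: CHO-K1 APJ beta-arrestin complementation cell line; Input: cell density 1000 per well; Incubation: compound stimulation 90 min at 25 °C, detection 60 min; Signal: luminescence from split beta-galactosidase complementation, Galacton Star/Emerald II substrate; Controls: DMSO-only wells as negative, 10 nM Apelin-13 as positive control.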
EBI2 antag: antagonists of human EBI2 receptor; EBI2 beta-arrestin recruitment, luminescence, 7a,25-OHC stimulated; hit rate 0.81% among 360,000; inhibition, % at 5 µM; P32249; AID 651636; in the data active = inhibition above about 38%;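 note: enzyme fragment complementation signal reports receptor beta-arrestin coupling in cells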
CXCR6 block: CXCR6 (human) receptor inhibition; O00574; CHO-K1 PathHunter CXCR6 beta-arrestin, luminescence; inhibition, % at 20 µM; hit rate 0.36% among 360,000; AID 602244; in the data active = inhibition above about 34%, passing the limit was not always enough;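 note: antagonist mode with CXCL16 agonist at 10 nM final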
Target sequence (O00574 whole entry, looked up): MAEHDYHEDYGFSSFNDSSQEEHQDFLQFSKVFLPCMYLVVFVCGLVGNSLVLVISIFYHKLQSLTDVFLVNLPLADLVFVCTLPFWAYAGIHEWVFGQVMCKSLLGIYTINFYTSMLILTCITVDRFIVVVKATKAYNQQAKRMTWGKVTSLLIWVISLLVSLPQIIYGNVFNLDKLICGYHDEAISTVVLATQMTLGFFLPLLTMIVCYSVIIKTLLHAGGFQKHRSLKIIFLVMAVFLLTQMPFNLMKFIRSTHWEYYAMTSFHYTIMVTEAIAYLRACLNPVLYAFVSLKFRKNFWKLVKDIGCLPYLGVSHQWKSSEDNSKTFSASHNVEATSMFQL
EBI2 conf: EBI2 (human) antagonism, single concentration confirmation | shares compounds with EBI2 antag | EBI2 beta-arrestin luminescence, 7a,25-OHC antagonism | inhibition, % at 5 µM | hit rate 29% among 2,400 | AID 651997;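 active = inhibition of at least 50%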
EBI2 agonist: activates EBI2, counter-screen for EBI2 antagonists; activation, % at 5 µM; 2,400 tested, under 10 active; shares compounds with EBI2 antag; EBI2-expressing cells, agonist mode, luminescence, 60 min; 0% vehicle, 100% 7α,25-dihydroxycholesterol control;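 active = activation of at least 50%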
bGal cs: counter-screen for EBI2 antagonists: E. coli beta-galactosidase inhibition; shares compounds with EBI2 antag; purified beta-galactosidase, luminescent Galacton Star, 15 min; inhibition, % at 5 µM; hit rate 1% among 2,400;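 active = replicate-average signal at least 3 plate SD below neutral wells, shown as high inhibition, flagging enzyme-inhibiting false positives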;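 note: higher means stronger loss of beta-gal luminescence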
Large screens that a line does not name were inactive (follow-up assays come after a bar, where shown).

Cc1ccc(C(=O)N(Cc2ccccc2)C(C)(C)C)cc1C	none
COc1ccc(C(=O)N/C(=C\c2ccco2)C(=O)OCc2ccco2)cc1	none
O=C(C=Cc1cccs1)c1ccccc1	none (no result: APJ antagonist, APJ ag)
COC(=O)CSc1nc(SC)nc2c1sc1nc(-c3ccco3)c3c(c12)CC(C)(C)OC3	none (no result: APJ antagonist, APJ ag)
CCN(CC(=O)NCc1ccc(Cl)cc1)C(=O)c1ccc2cc(OC)ccc2c1	EBI2 antag 68 | EBI2 conf 52 | EBI2 agonist inactive | bGal cs inactive
COc1ccc([C@H]2CC(=O)C=C(c3ccc(OC)c(OC)c3)C2)cc1	EBI2 antag 46.0 | EBI2 conf inactive | EBI2 agonist inactive | bGal cs inactive
Cc1ccccc1CN(c1ccc(C(=O)Nc2ccccc2C(=O)NCc2ccco2)cc1)S(C)(=O)=O	EBI2 antag 58 | EBI2 conf inactive | EBI2 agonist inactive | bGal cs inactive
CS(=O)(=O)c1ccc(Sc2nc3ccccc3s2)c([N+](=O)[O-])c1	none
COc1ccc(N=N/C(=C\O)C(=O)c2cccs2)cc1	none
Cc1nc2sc3c(NCc4ccco4)ncnc3c2c2c1COC(C)(C)C2	none
CCN(CC)c1ccc(NC(=O)COc2ccc(C)cc2)cc1	EBI2 antag 48.2 | EBI2 conf inactive | EBI2 agonist inactive | bGal cs inactive
O=C1C=C(c2ccc(OC(F)(F)F)cc2)C[C@@H](c2ccc(Cl)cc2)C1	EBI2 antag 65.1 | EBI2 conf inactive | EBI2 agonist inactive | bGal cs inactive
Cc1ccccc1Oc1nc2c(C)cccn2c(=O)c1/C=C(\C#N)C(=O)Nc1c(C)n(C)n(-c2ccccc2)c1=O	EBI2 antag 64.9 | EBI2 conf 61.5 | EBI2 agonist inactive | bGal cs inactive
Cc1ccc(C(=O)N2CCN(Cc3nc4sc5c(c4c(=O)[nH]3)CCCC5)CC2)cc1	EBI2 antag 44.2 | EBI2 conf inactive | EBI2 agonist inactive | bGal cs inactive
C=CCn1nc(C(=O)Nc2ccc(OC)cc2)cc1-c1sc(NC(=O)c2ccccc2)nc1C	none (no result: APJ antagonist, CCR6 antag, Beta2AR agonist, APJ ag, CXCR6 block)
CCOc1ccc(NC(=S)N(CCCN2CCOCC2)Cc2cn(C)c3ccccc23)cc1	EBI2 antag 44 | EBI2 conf inactive | EBI2 agonist inactive | bGal cs inactive
COC(=O)[C@@]12C[C@@H](CC(=O)N3CCC(c4ccccc4)CC3)C(=O)N(Cc3cccc4ccccc34)C1=CCC(C)(C)C2	none (no result: APJ antagonist, CCR6 antag, Beta2AR agonist, APJ ag, CXCR6 block)
O=C(NCCc1ccc(F)cc1)C1CCCO1 (centres undefined)	none
O=C(Cc1ccccc1)Nc1cccc(C(=O)O)c1O	none
Cc1ccc(Oc2nc3ccccn3c(=O)c2/C=C(\C#N)C(=O)Nc2c(C)n(C)n(-c3ccccc3)c2=O)cc1	EBI2 antag 56.9 | EBI2 conf 62.3 | EBI2 agonist inactive | bGal cs inactive
CC(C)Nc1nc(Cl)nc(N(C#N)CN2C(=O)c3ccccc3C2=O)n1	EBI2 antag 56 | EBI2 conf 53 | EBI2 agonist inactive | bGal cs inactive
OCCC1CCCCN1CC(O)COCc1ccc(Cl)cc1 (centres undefined)	none
Cc1ccc(NC(=O)CSc2nnc(NC3CC3)s2)cc1S(=O)(=O)N1CCOCC1	none (no result: APJ antagonist, CCR6 antag, Beta2AR agonist, APJ ag)
COc1ccc(-n2nnnc2C(c2ccccc2)N2CCN(C/C=C/c3ccccc3)CC2)cc1 (centres undefined)	EBI2 antag 52.7 (no result: APJ antagonist, CCR6 antag, Beta2AR agonist, APJ ag) | EBI2 conf inactive | EBI2 agonist inactive | bGal cs inactive
C=CCc1cccc(CNc2nc3ccccc3n2CCN2CCOCC2)c1O	EBI2 antag 83.4 | EBI2 conf 84.4 | EBI2 agonist inactive | bGal cs inactive

Bioassay records as filed in PubChem BioAssay.
